Paper PMC8777244 (Biochemistry and Biophysics Reports, 2022)
Where “and” joins values, the source holds several entries; their conditions need not be identical. Equal values may be shown once. Entries after “also recorded” stand apart in the source; their conditions may differ. Each block holds one substance with its values, some of them ahead of it.

Tests used:
[1] = Size-exclusion chromatography, oligomeric states; format: physicochemical
Summary of the method: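 HPLC gel filtration of amylose-purified MBP-fused NOX5 dehydrogenase domain, run against CaM and BSA references. Column equilibrated in Tris pH 7.5 (50 mM per figure legends, 20 mM per methods) with 0.2 M NaCl (0.2–0.5 M range), plus 2 mM Ca²⁺ or 1 mM EDTA. Runs at 1.0 mL/min with 280 nm detection. 2 M urea added to partially dissociate oligomers. Species assigned by elution time.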

nitric oxide synthase = settings: Cav-1p residues 82–101; ref [26]; cited from earlier work
Nox5 = settings: peptide from the scaffold domain of Cav-1; ref [13]; cited from earlier work
CaM [2] = experiment: CaM/CMBD binding by Trp fluorescence
CaM [3] = experiment: CaM/CMBD binding by Trp fluorescence anisotropy; settings: Ca^2+
Summary of the method: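 Trp anisotropy of 1 μM CMBD peptide (residues 671–689) was recorded during CaM titration. Excitation was 280 or 295 nm, and excitation and emission slits were both 10 nm, with polarizers. Buffer was 50 mM Tris, pH 7.5, 2 mM Ca²⁺, at room temperature. Anisotropy values were fitted following earlier work. Values are mean ± SD of at least three runs.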

CaM [4] = settings: titration curve inflection point; ref [18]; cited from earlier work
CCaM = experiment: CMBD/CCaM binding by isothermal titration calorimetry; settings: CMBD titrated into CCaM; 50 mM Tris, pH 7.5, 2 mM Ca^2+, 25 °C; mean ± SD
Summary of the method: (§1)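 ITC was run on a VP-ITC at 25 °C in 50 mM Tris, 2 mM Ca²⁺, pH 7.5, with 0.15–0.25 M NaCl added for salt studies. Injections were 5 or 10 μL over 10 or 20 s, spaced 120 s. Heat of dilution (titrant into buffer) was subtracted. Data were fitted with a one-set-of-sites model. Back-titration used 250 μM CaM into 40 μM CMBD. Values are mean ± SD.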

CaM [5] = experiment: CaM/CMBD binding by isothermal titration calorimetry
Summary of the method: as §1

D-CaM = experiment: CMBD binding to Ca^2+-D-CaM by fluorescence; settings: CMBD added to 2 μM D-CaM, 50 mM Tris, 2 mM Ca^2+, pH 7.5
Summary of the method: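 D-CaM (Dansyl-labelled calmodulin) was excited at 335 nm, with excitation and emission slits of 2 and 5 nm, on a temperature-controlled fluorometer. Emission spectra were followed during titration with MBP-fused Nox5 dehydrogenase (DH) constructs or CMBD peptide. Buffer was 50 mM Tris, pH 7.5, with 2 mM Ca²⁺. Fits of intensity changes followed earlier work. Each measurement was done at least three times using 2–3 protein batches.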

CaM [6] = settings: ref [17]; cited from earlier work
CaM [7] = settings: Ca^2+-CaM; ref [11]; cited from earlier work
CaM [8] = experiment: CaM interaction by size-exclusion chromatography; format: binding; settings: D-CMBD with CaM; for Complex with CaM in SEC, Ca^2+: 0.2 M NaCl, 2 mM Ca^2+
Summary of the method: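 HPLC size-exclusion used a Shodex KW802.5 column at 1.0 mL/min with 280 nm detection. Buffer was Tris, pH 7.5, with 0.2 M NaCl (range 0.2–0.5 M) plus 2 mM Ca²⁺ or 1 mM EDTA. Samples were filtered through 0.45 μm. MBP-DH constructs, alone or mixed with CaM or Dansyl-CaM, were compared with BSA. Collected fractions were assayed for Dansyl fluorescence.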

NCaM = experiment: CMBD/NCaM binding by isothermal titration calorimetry; settings: CMBD titrated into NCaM; 50 mM Tris, pH 7.5, 2 mM Ca^2+, 25 °C; mean ± SD
Summary of the method: as §1

CaM [9] = experiment: CaM/D-CMBD binding by Dansyl fluorescence
Summary of the method: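 N-terminally Dansyl-labelled Nox5β CMBD peptide (residues 671–689) was titrated with CaM at room temperature. Excitation was 335 nm, with 2/5 nm slits. Buffer was 50 mM Tris, pH 7.5, with 2 mM Ca²⁺ or 1 mM EDTA. Emission maxima and intensity changes were recorded and fitted following earlier work. Values are mean ± SD of at least three runs.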

Substance: Bovine serum albumin (BSA): Bovine serum albumin, SEC standard [reference compound]
SEC elution time, BSA monomer ([1]; 50 mM Tris, pH 7.5, 0.2 M NaCl, 66 kDa): 8.57 min
SEC elution time, BSA dimer ([1]; 50 mM Tris, pH 7.5, 0.2 M NaCl, 132 kDa): 7.76 min
SEC elution time, BSA trimer ([1]; 50 mM Tris, pH 7.5, 0.2 M NaCl, 198 kDa): 7.23 min

Substance: Cav-1P: peptide from the scaffold domain of Cav-1 (residues 82–101) (DGIWKASFTTFTVTKYWFYR; UniProt Q03135 82-101, looked up, fragment)
Effect on NO production (nitric oxide synthase): inhibits the NO production
Effect on Nox5's superoxide-generating activity (Nox5): inhibit the Nox5's superoxide-generating activity

Equivalents of CaM to saturate binding (intensity) (CaM [2]; 330 nm, Ca^2+): one
Emission maximum, CaM-bound CMBD (CaM [2]; Trp fluorescence upon addition of CaM, Ca^2+): 330 nm
Wavelength shift on CaM binding (CaM [2]; Trp fluorescence, blue shift, Ca^2+): ~20 nm
Molar ratio at saturation (anisotropy) (CaM [3]; 1 μM CMBD with CaM): ~1.2
Trp anisotropy value (r), complexed with CaM (maximum) (CaM [3]; 1 μM CMBD with CaM, emission 352 nm): 0.136
Trp anisotropy value (r), peptide alone (CaM [3]; 1 μM CMBD, emission 352 nm): 0.0405
Binding constant, ITC CMBD/CCaM (CCaM): (9.50 ± 0.62) x 10^5 M^-1
nCaM/CMBD, ITC back-titration (CaM [5]; 250 μM CaM into 40 μM CMBD, 25 °C): 0.56
Effect of NaCl on binding (CaM [5]; 0.1 − 0.25 M NaCl): does not change significantly
Stoichiometry n[peptide]/Protein (nCMBD/CaM), ITC CaM/CMBD (back-titration) (CaM [5]; converted from nCaM/CMBD, 250 μM CaM into 40 μM CMBD, 25 °C, mean ± SD): 1.79 and 1.79 ± 0.11
Cooperativity of CMBD binding (CaM [5]; two CMBD peptides on half-domains of CaM): no cooperativity was observed
Binding constant, ITC CMBD/NCaM (NCaM): (2.42 ± 1.21) x 10^6 M^-1
Substance: H2NRPDWSKVFQKVAAEKKGKVCOOH [CMBD]
CaM binding in the absence of Ca^2+ (CMBD) (CaM [2]; Trp fluorescence, 50 mM Tris, pH 7.5, 1 mM EDTA): A similar finding using CMBD's Trp fluorescence was found in the absence of Ca^2+; also recorded: non-specific electrostatic interaction which is not biologically significant
Ka, previous estimate (CaM [4]): 4e+07 M⁻¹
Stoichiometry, previous estimate (CaM [4]): near unity stoichiometry
Intensity change, CMBD with D-CaM (D-CaM): very small intensity; also recorded: small intensity change
Binding mode in crystal structure (CaM [6]): each of the two CMBD peptides is bound in the cleft formed in half-domain
ANS fluorescence decrease of CaM/CMBD (CaM [7]): ~3%
Complex with CaM in SEC, Ca^2+ (CaM [8]): a stable Ca^2+-CaM/CMBD complex was formed in non-equilibrium system

SEC elution time, EDTA / apo ([1]; KW802.5 column, 1.0 mL/min, 0.2 M NaCl, 1 mM EDTA, pH 7.5): 25.67 min
SEC elution time, Ca^2+ ([1]; KW802.5 column, 1.0 mL/min, 0.2 M NaCl, 2 mM Ca^2+, pH 7.5): 29.31 min
Stoichiometry n[Peptide]/[Protein], CaM/D-CMBD (CaM [9]; 2 μM D-CMBD titrated with CaM, Dansyl fluorescence, 50 mM Tris, pH 7.5, 2 mM Ca^2+, room temperature, mean ± SD): 2.11 and 2.11 ± 0.11
Dansyl emission maximum, D-CMBD alone (CaM [9]; Ca^2+): 550 nm
Dansyl emission maximum, D-CMBD with CaM (CaM [9]; Ca^2+): 518 nm
Dansyl intensity increase on CaM binding (CaM [9]; Ca^2+): ~8 fold
Binding affinity in the absence of Ca^2+ (CaM [9]; absence of Ca^2+ (EDTA), estimated, diminished in a higher ionic strength): ~10^5 M^-1
Substance: H2NRPDWSKVFQKVAAEKKGKVCOOH [D-CMBD]
Dansyl fluorescence in CaM fraction, absence of Ca^2+ (CaM [8]; 1 mM EDTA): No Dansyl fluorescence was found in the CaM fractions
Complex with CaM in SEC, Ca^2+ (CaM [8]): complexed with Ca^2+-CaM when a large excess of CaM was included

Substance: hemoglobin [reference compound]
SEC elution time, reference protein ([1]; 0.2 M NaCl, same settings): 9.51 min
